pEC50, pKi: −log10 of the molar value.
Key:
[1] = Selectivity index, ratio of CC50 for MT4 cells to EC50 for HIV1 NL43 infected MT4 cells; type: functional
[2] = tested on: Human immunodeficiency virus 1; assay: Antiviral activity against HIV1 NL43 in MT4 cells assessed as inhibition of viral induced cytopathic effect after 5 days by MTT method; details: Human immunodeficiency virus 1, NL43, MT4, 120 h
[3] = Cytotoxicity against MT4 cells after 4 days by MTT method; type: cell-based; details: human
Method in brief: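 Mock-infected (noninfected) MT-4 cells, run in parallel with the antiviral test. Viable cells read by the MTT tetrazolium colorimetric method. […] Means ± SD from at least two experiments. The top concentration was limited where compounds precipitated in the culture medium.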

[4] = tested on: Human immunodeficiency virus 1; assay: Antiviral activity against HIV1 with reverse transcriptase K103N mutation in MT4 cells assessed as inhibition of viral induced cytopathic effect by MTT method; type: functional, organism-based; details: Human immunodeficiency virus 1, MT4
Method in brief: (§1)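 MT-4 cells infected with the HIV-1 NNRTI-resistant mutant strain. Viable cells scored at day 5 post-infection by the MTT tetrazolium colorimetric method. […] Values are means ± SD from at least two experiments.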

[5] = Resistance index, Ratio of EC50 for drug-resistant HIV1 with RT Y181C mutation in MT4 cells to EC50 for HIV1 NL43 in MT4 cells
[6] = tested on: Human immunodeficiency virus 1; assay: Antiviral activity against HIV1 with reverse transcriptase Y181C mutation in MT4 cells assessed as inhibition of viral induced cytopathic effect by MTT method; type: functional, organism-based; details: Human immunodeficiency virus 1, MT4; method in brief: as §1
[7] = tested on: Human immunodeficiency virus 1; assay: Antiviral activity against HIV1 with reverse transcriptase Y188L mutation in MT4 cells assessed as inhibition of viral induced cytopathic effect by MTT method; type: functional, organism-based; details: Human immunodeficiency virus 1, MT4
Method in brief: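 MT-4 cells infected with the HIV-1 NNRTI-resistant mutant strain. Viable cells scored at day 5 post-infection by the MTT tetrazolium colorimetric method. Values are means ± SD from at least two experiments.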

[8] = tested on: Human immunodeficiency virus 1; assay: Antiviral activity against HIV1 with reverse transcriptase IRLL98 mutation in MT4 cells assessed as inhibition of viral induced cytopathic effect by MTT method; type: functional, organism-based; details: Human immunodeficiency virus 1, MT4
[9] = Resistance index, Ratio of EC50 for drug-resistant HIV1 with RT IRLL98 mutation in MT4 cells to EC50 for HIV1 NL43 in MT4 cells
[10] = biological target: Human immunodeficiency virus type 1 reverse transcriptase (Human immunodeficiency virus 1, UniProt Q72547, V106A); assay: Inhibition of HIV1 reverse transcriptase V106A mutant
[11] = Resistance index, Ratio of EC50 for drug-resistant HIV1 with RT K103N mutation in MT4 cells to EC50 for HIV1 NL43 in MT4 cells
[12] = biological target: Human immunodeficiency virus type 1 reverse transcriptase (Human immunodeficiency virus 1, UniProt Q72547, K103N); assay: Inhibition of HIV1 reverse transcriptase K103N mutant
[13] = biological target: Human immunodeficiency virus type 1 reverse transcriptase (Human immunodeficiency virus 1, UniProt Q72547, Y188L); assay: Inhibition of HIV1 reverse transcriptase Y188L mutant
[14] = biological target: Human immunodeficiency virus type 1 reverse transcriptase (Human immunodeficiency virus 1, UniProt Q72547); assay: Inhibition of wild type HIV1 3B reverse transcriptase
[15] = biological target: Human immunodeficiency virus type 1 reverse transcriptase (Human immunodeficiency virus 1, UniProt Q72547, L100I); assay: Inhibition of HIV1 reverse transcriptase L100I mutant
[16] = Inhibition of HIV1 reverse transcriptase Y1811 mutant; parameters: species or system Human immunodeficiency virus 1
Method in brief: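 Recombinant HIV-1 RT Y181I mutant, purified to >95%, 10 min preincubation with inhibitor. Radioactive nucleotide incorporation into poly(rA)/oligo(dT) 10:1 was followed at varied nucleotide substrate levels, sampling every 2 min for initial velocities. Inhibitor spanned 0.2–5 Ki. Ki came from Lineweaver-Burk and Dixon plots. Means ± SD of at least three experiments.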

SMILES	Ratio CC50/EC50 [1]	pEC50 [2]	CC50 at 96 h [3]	pEC50 [4]	Ratio EC50 [5]	pEC50 [6]	pEC50 [7]	pEC50 [8]	Ratio EC50 [9]	also measured
O=c1cc(Cc2c(F)cccc2F)nc(-n2cccc2)[nH]1	>5	4.76	> 87000 nM							
CC(C)N(C)c1nc(Cc2c(F)cccc2F)cc(=O)[nH]1	10625	8.10	85000 nM	< 5.00	4	7.52	< 5.00	6.74	22	
O=c1cc(Cc2c(F)cccc2F)nc(N2CCC3(CC2)OCCO3)[nH]1	>31	5.65	> 69000 nM							
Cc1c(C(C)c2c(Cl)cccc2Cl)nc(N(C)C)[nH]c1=O (stereo unspecified)	1167	7.52	35000 nM							
CCN(C)c1nc(Cc2c(F)cccc2F)cc(=O)[nH]1	>6846	7.89	> 89000 nM	< 5.00	38	6.30	< 5.00	5.70	154	
CC1CCN(c2nc(Cc3c(F)cccc3F)cc(=O)[nH]2)CC1	>2229	7.46	> 78000 nM	< 5.00	37	5.89	< 5.00	5.34	131	
O=C1Nc2ccc(Cl)cc2C(C#CC2CC2)(C(F)(F)F)O1 (single isomer, unassigned) [EFAVIRENZ]			> 300 nM	7.05		8.22	6.64	7.10		
Cc1c(Cc2c(F)cccc2F)nc(N2CCCCC2C)[nH]c1=O (stereo unspecified)	8333	8.05	75000 nM	< 5.00	16	6.85	< 5.00	5.85	156	
CCN(CC)c1nc(Cc2c(F)cccc2F)cc(=O)[nH]1	>639	6.88	> 85000 nM							
Cc1c(Cc2c(F)cccc2F)nc(N2CCCC(C)C2)[nH]c1=O (stereo unspecified)	>4167	7.74	> 75000 nM	< 5.00	32	6.24	< 5.00	5.68	117	
Cc1c(Cc2c(F)cccc2F)nc(N2CCCC2)[nH]c1=O	>2562	7.49	> 82000 nM	< 5.00	161	5.29	< 5.00	< 5.00		
CC1CCCN(c2nc(Cc3c(F)cccc3F)cc(=O)[nH]2)C1 (stereo unspecified)	>2437	7.49	> 78000 nM	< 5.00	13	6.37	< 5.00	5.74	56	
Cc1c(Cc2c(F)cccc2F)nc(N(C)c2ccccc2)[nH]c1=O	>849	7.07	> 73000 nM							
Cc1c(Cc2c(F)cccc2F)nc(N2CCC(C)CC2)[nH]c1=O	>750	7.00	> 75000 nM	< 5.00			< 5.00	< 5.00		pKi [10]: 6.30
Cc1c(Cc2c(F)cccc2F)nc(N2CCCCCC2)[nH]c1=O	>1500	7.30	> 75000 nM	< 5.00	11	6.24	< 5.00	5.77	34	pKi [10]: 6.30
Cc1c(C(C)c2c(F)cccc2F)nc(N2CCCC2)[nH]c1=O (stereo unspecified)	>39000	8.70	> 78000 nM	6.81	35	7.15	< 5.00	6.70	100	Ratio EC50 [11]: 77

SMILES	Ratio CC50/EC50 [1]	pEC50 [2]	CC50 at 96 h [3]	pEC50 [4]	Ratio EC50 [5]	pEC50 [6]	pEC50 [7]	pEC50 [8]	Ratio EC50 [9]	also measured
CCCN(C)c1nc(Cc2c(F)cccc2F)cc(=O)[nH]1	9444	8.05	85000 nM							
O=c1cc(Cc2c(F)cccc2F)nc(N2CCOCC2)[nH]1	>384	6.68	> 81000 nM	< 5.00		< 5.00	< 5.00	< 5.00		pKi [12]: < 4.70; pKi [13]: < 4.70; pKi [14]: 6.15; pKi [15]: 4.82; pKi [16]: < 4.70; pKi [10]: 5.54
O=c1cc(Cc2c(F)cccc2F)nc(N2CCCC2)[nH]1	>925	7.03	> 86000 nM	< 5.00		< 5.00	< 5.00	< 5.00		
Cc1c(C(C)c2c(F)cccc2F)nc(N2CCCCCC2)[nH]c1=O (stereo unspecified)	>8000	8.05	> 72000 nM							
CCCN(CCC)c1nc(Cc2c(F)cccc2F)cc(=O)[nH]1	>44	5.75	> 78000 nM							
CC1CCCCN1c1nc(Cc2c(F)cccc2F)cc(=O)[nH]1 (stereo unspecified)	>729	6.97	> 78000 nM	< 5.00	11	5.94	< 5.00	5.52	28	
Cc1c(Cc2c(F)cccc2F)nc(N2CCC3(CC2)OCCO3)[nH]c1=O	>101	6.19	> 66000 nM							
Cc1ccnc2c1NC(=O)c1cccnc1N2C1CC1 [NEVIRAPINE]		7.10	> 7000 nM	5.74		6.06		5.00		pKi [16]: 4.46
CCCN(C)c1nc(C(C)c2c(F)cccc2F)cc(=O)[nH]1 (stereo unspecified)	>135000	9.22	> 81000 nM	7.10		7.30	< 5.00	6.82	250	Fold change [5]: 83; Fold change [11]: 133
Cc1c(Cc2c(F)cccc2N2CCCC2)nc(N2CCCC2)[nH]c1=O	>113	6.21	> 70000 nM							pKi [10]: 6.30
Cc1c(C(C)c2ccccc2F)nc(N(C)C)[nH]c1=O (stereo unspecified)	7333	8.22	44000 nM							
CCCN(CCC)c1nc(Cc2c(F)cccc2F)c(C)c(=O)[nH]1	>35	5.68	> 74000 nM							
O=c1cc(Cc2c(F)cccc2F)nc(N2CCCCCC2)[nH]1	>3545	7.66	> 78000 nM	< 5.00	19	6.37	< 5.00	5.85	64	
CCN(CC)c1nc(Cc2c(F)cccc2F)c(C)c(=O)[nH]1	>2700	7.52	> 81000 nM							
O=c1cc(Cc2c(F)cccc2N2CCCC2)nc(N2CCCC2)[nH]1	>103	6.15	> 73000 nM							

From ChEMBL document CHEMBL1137561 (J Med Chem, 2007)
